Consider 4 compounds from ChEMBL document CHEMBL4043068, “(±)-Uncarilins A and B, Dimeric Isoechinulin-Type Alkaloids from Uncaria rhynchophylla” (J Nat Prod, 2017).

Common to all, as to type: functional, cell-based
The target in assay [1] is T1, 5-hydroxytryptamine receptor 1A (Homo sapiens) (UniProt P08908).
T1 sequence (whole entry): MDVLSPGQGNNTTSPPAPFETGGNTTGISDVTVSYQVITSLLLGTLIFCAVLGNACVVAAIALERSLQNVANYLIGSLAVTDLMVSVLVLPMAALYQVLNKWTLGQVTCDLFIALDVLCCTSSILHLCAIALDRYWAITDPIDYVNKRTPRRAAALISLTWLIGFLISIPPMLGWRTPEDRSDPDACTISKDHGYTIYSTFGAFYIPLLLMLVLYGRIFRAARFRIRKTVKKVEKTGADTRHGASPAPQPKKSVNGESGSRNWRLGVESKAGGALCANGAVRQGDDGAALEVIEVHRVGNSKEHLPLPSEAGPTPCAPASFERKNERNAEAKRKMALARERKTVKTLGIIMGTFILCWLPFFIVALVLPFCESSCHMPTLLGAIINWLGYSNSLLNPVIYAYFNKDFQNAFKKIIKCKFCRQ
As to the kind of experiment: Agonist activity at human 5HT1A receptor expressed in HEK293 cells incubated for 1 hr by Fluo-8 dye based calcium assay. The method in brief: (§1)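 HEK293 cells stably expressing the human receptor, kept in DMEM with 10% FBS, seeded at 4 × 10^4 cells/well on Matrigel-coated plates and incubated overnight (5% CO2, 37 °C). Fluo-8 wash-free calcium dye loaded for 1 h at 37 °C. Samples in Hank's balanced salt solution, tested at 0.25 mM. Calcium fluorescence read on a FlexStation3 plate reader.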

The target of assay [2] is Melatonin receptor type 1A (Homo sapiens) (UniProt P48039). As to the kind of experiment: Agonist activity at human MT1 receptor expressed in HEK293 cells incubated for 1 hr by Fluo-8 dye based calcium assay. The method in brief: as §1
Assay [3] addresses T2, Melatonin receptor type 1B (Homo sapiens) (UniProt P49286).
T2 sequence (whole entry): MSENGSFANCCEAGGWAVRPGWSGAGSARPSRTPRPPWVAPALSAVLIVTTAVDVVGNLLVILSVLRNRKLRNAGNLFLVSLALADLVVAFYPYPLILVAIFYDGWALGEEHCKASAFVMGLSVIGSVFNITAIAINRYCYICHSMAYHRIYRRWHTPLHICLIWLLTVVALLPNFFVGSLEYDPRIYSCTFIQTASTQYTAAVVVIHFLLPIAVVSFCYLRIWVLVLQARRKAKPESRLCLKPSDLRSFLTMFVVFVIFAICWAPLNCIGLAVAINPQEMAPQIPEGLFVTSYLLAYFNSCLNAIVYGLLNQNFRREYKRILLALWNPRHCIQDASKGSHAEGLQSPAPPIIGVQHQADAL
As to the kind of experiment: Agonist activity at human MT2 receptor expressed in HEK293 cells incubated for 1 hr by Fluo-8 dye based calcium assay. The method in brief:
as §1

The target in assay [4] is T3, 5-hydroxytryptamine receptor 2C (Homo sapiens) (UniProt P28335).
T3 sequence (whole entry): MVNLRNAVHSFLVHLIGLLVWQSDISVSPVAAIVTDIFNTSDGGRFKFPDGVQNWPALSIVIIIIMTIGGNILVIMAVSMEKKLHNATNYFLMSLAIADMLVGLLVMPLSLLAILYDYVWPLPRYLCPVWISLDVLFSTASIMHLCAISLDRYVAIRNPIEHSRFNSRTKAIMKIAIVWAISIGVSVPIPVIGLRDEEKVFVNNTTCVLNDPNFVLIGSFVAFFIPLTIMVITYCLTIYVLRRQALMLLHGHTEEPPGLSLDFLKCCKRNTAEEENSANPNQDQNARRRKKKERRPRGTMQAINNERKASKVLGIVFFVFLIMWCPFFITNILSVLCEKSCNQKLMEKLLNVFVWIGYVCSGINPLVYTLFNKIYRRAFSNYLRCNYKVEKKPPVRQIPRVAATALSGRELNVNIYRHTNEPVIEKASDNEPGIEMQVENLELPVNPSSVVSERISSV
As to the kind of experiment: Agonist activity at human 5HT2C receptor expressed in HEK293 cells incubated for 1 hr by Fluo-8 dye based calcium assay. The method in brief: as §1

Active and inactive are the calls of the source. The calls are words filed in the database; no cut-off is given here.

Melatonin receptor type 1A (Homo sapiens), sequence (P48039 whole entry): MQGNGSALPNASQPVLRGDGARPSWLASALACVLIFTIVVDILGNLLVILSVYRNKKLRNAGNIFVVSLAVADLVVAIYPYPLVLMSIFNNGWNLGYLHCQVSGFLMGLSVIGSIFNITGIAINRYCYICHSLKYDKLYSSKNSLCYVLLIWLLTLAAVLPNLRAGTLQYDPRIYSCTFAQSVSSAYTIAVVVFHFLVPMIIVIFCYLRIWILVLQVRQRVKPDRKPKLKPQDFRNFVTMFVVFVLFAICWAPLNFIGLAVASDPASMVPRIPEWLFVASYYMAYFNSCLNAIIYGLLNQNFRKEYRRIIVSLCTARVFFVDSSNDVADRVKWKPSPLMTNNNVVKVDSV

Consider `C=CC(C)(C)c1[nH]c2ccccc2c1[C@@H]1[C@@H](c2c(C(C)(C)C=C)[nH]c3ccccc23)[C@@]2(NC(=O)[C@@H](C)NC2=O)[C@]12NC(=O)[C@@H](C)NC2=O`, for which the outcome in assay [1] and in assay [4] was inactive. Also, the result in assay [2] and in assay [3] was Active.
For `C=CC(C)(C)c1[nH]c2ccccc2c1[C@H]1[C@H](c2c(C(C)(C)C=C)[nH]c3ccccc23)[C@]2(NC(=O)[C@@H](C)NC2=O)[C@@]12NC(=O)[C@@H](C)NC2=O`, the result in assay [1] and in assay [4] was inactive. The Activity in assay [2] was found to be 11.3%; in assay [3] it was 52.4%.
`C=CC(C)(C)c1[nH]c2ccccc2c1[C@@H]1[C@@H](c2c(C(C)(C)C=C)[nH]c3ccccc23)[C@@]2(NC(=O)[C@H](C)NC2=O)[C@]12NC(=O)[C@H](C)NC2=O`: the result in assay [1] and in assay [4] was inactive. Besides, the result in assay [2] and in assay [3] was Active.
For `C=CC(C)(C)c1[nH]c2ccccc2c1[C@H]1[C@H](c2c(C(C)(C)C=C)[nH]c3ccccc23)[C@]2(NC(=O)[C@H](C)NC2=O)[C@@]12NC(=O)[C@H](C)NC2=O`, the outcome in assay [1] and in assay [4] was inactive. For the same compound, the result in assay [2] and in assay [3] was Active.
